Measured values as given in ChEMBL document CHEMBL1122245, “Synthesis and antiviral activity of distamycin A analogues: substitutions on the different pyrrole nitrogens and in the amidine function” (1983).

Tests used:
[1] = test system: Nucleic Acid; assay: Percent inhibition against DNA polymerase alpha when (dT)n-(rA)12-18 sequence was used as template at 50 uM concentration; format: nucleic-acid assay
Procedure, shortened: (§1)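 Cellular DNA polymerase α (2.5 units/mL) was run in Tris-HCl pH 8.0 buffer with MgCl2, DTT and BSA at 37 °C. Values are duplicate means, and inhibition under 5% was taken as not significant.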

[2] = test system: unidentified influenza virus; assay: Inhibitory effect against influenza virus plaque formation at a concentration of 100 uM; format: functional
Procedure, shortened: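 Plaque inhibition of influenza A strain Victoria in MDCK cells. Values are averages of duplicate cell cultures.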

[3] = test system: Avian myeloblastosis virus reverse transcriptase (Avian myeloblastosis virus); assay: Percent inhibition against AMV reverse transcriptase when (dT)n-(rA)12-18 sequence was used as template at 50 uM concentration
[4] = test system: Avian myeloblastosis virus reverse transcriptase (Avian myeloblastosis virus); assay: Percent inhibition against AMV reverse transcriptase when (dC)n-(dG)12-18 sequence was used as template at 50 uM concentration
[5] = test system: Human alphaherpesvirus 1; assay: Inhibitory effect against HSV-1 plaque formation at a concentration of 200 uM; format: functional; conditions: at 200 µM
[6] = Percent inhibition against DNA polymerase alpha when activated DNA was used as template at 10 uM concentration
Procedure, shortened: (§2)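 Commercial cellular DNA polymerase α (2.5 units/mL) was run in 100 mM Tris-HCl pH 8.0 with 3 mM MgCl2, 1 mM DTT, 40 μg BSA, 100 μM dATP/dCTP/dGTP, ~10 μM [3H]dTTP and 200 μg/mL activated DNA. Incubation was at 37 °C. Values are duplicate means, and inhibition under 5% was taken as not significant.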

[7] = test system: Nucleic Acid; assay: Percent inhibition against DNA polymerase alpha when (dT)n-(rA)12-18 sequence was used as template at 10 uM concentration; format: nucleic-acid assay; procedure, shortened: as §1
[8] = Percent inhibition against DNA polymerase alpha when activated DNA was used as template at 50 uM concentration; procedure, shortened: as §2
[9] = test system: HSV-1; assay: Percent inhibition of DNA polymerase activity in HSV-1 cell lines at a concentration of 10 uM; format: cell-based; conditions: at 10 µM
Procedure, shortened: (§3)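 HSV-1 DNA polymerase was isolated from Vero cells infected with HSV-1 strain C42. It was assayed with [3H]dTTP as labelled substrate and activated calf thymus DNA at 200 μg/mL. Values are averages of duplicate assays, and inhibition under 5% was taken as not significant.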

[10] = test system: HSV-1; assay: Percent inhibition of DNA polymerase activity in HSV-1 cell lines at a concentration of 50 uM; format: cell-based; conditions: at 50 µM; procedure, shortened: as §3
[11] = test system: Avian myeloblastosis virus reverse transcriptase (Avian myeloblastosis virus); assay: Percent inhibition against AMV reverse transcriptase when (rC)n-(dG)12-18 sequence was used as template at 50 uM concentration
[12] = test system: Human alphaherpesvirus 1; assay: Inhibitory effect against HSV-1 plaque formation at a concentration of 1 uM; format: functional
Procedure, shortened: (§4)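 HSV-1 strain C42 plaque formation in Vero cells, with compound added to parallel cultures. Values are averages of duplicate cell cultures.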

[13] = test system: Human alphaherpesvirus 1; assay: Percent inhibition of cellular growth against HSV-1 cells at 10 uM concentration; format: functional; conditions: Human alphaherpesvirus 1, HSV-1
Procedure, shortened: (§5)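 Toxicity taken as the reduction in Vero cell proliferation over 48 h.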

[14] = test system: Human alphaherpesvirus 1; assay: Inhibitory effect against HSV-1 plaque formation at a concentration of 10 uM; format: functional; procedure, shortened: as §4
[15] = test system: Human alphaherpesvirus 1; assay: Percent reduction in HSV-1 yield at 10 uM concentration; format: functional
Procedure, shortened: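 HSV-1 strain C42 yield from Vero cells, measured by virus titration. Compounds were added to parallel cultures, and values are averages of duplicate cultures. Inhibition below 50% was not considered significant.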

[16] = test system: Human alphaherpesvirus 1; assay: Inhibitory effect against HSV-1 plaque formation at a concentration of 5 uM; format: functional; procedure, shortened: as §4
[17] = test system: Human alphaherpesvirus 1; assay: Inhibitory effect against HSV-1 plaque formation at a concentration of 100 uM; format: functional; procedure, shortened: as §4
[18] = test system: Human alphaherpesvirus 1; assay: Percent inhibition of cellular growth against Vero cells at 100 uM concentration; format: functional; conditions: Human alphaherpesvirus 1, HSV-1; procedure, shortened: as §5
[19] = test system: unidentified influenza virus; format: functional; conditions: at 200 µM
[20] = test system: Human alphaherpesvirus 1; assay: Inhibitory effect against HSV-1 plaque formation at a concentration of 50 uM; format: functional; procedure, shortened: as §4
[21] = test system: Human alphaherpesvirus 1; assay: (§6) Percent inhibition of cellular growth against HSV-1 cells at 200 uM concentration; format: functional; conditions: Human alphaherpesvirus 1, HSV-1; procedure, shortened: as §5
[22] = test system: Human alphaherpesvirus 1; assay: as §6; format: functional; conditions: Human alphaherpesvirus 1, HSV-1; remark: listed apart in the source
[23] = test system: Human alphaherpesvirus 1; assay: Percent inhibition of cellular growth against HSV-1 cells at a concentration of 200 uM; format: functional; conditions: Human alphaherpesvirus 1, HSV-1; procedure, shortened: as §5

Compound | inhibition [1] [%] | Reduction [2] [%] | inhibition [3] [%] | inhibition [4] [%] | Reduction [5] [%] | inhibition [6] [%] | inhibition [7] [%] | inhibition [8] [%] | inhibition [9] [%] | inhibition [10] [%] | inhibition [11] [%] | Reduction [15] [%] | Reduction [19] [%] | also measured
Br.CNC(=N)CCNC(=O)c1cc(NC(=O)c2cc(NC(=O)c3cc(NC=O)cn3C)cn2C)cn1C | 76 | <50 | 12 | < 5 | <50 | 27 | 50 | 38 | 45 | 76 | < 5 |  |  | 
Br.Cn1cc(NC=O)cc1C(=O)Nc1cc(C(=O)Nc2c[nH]c(C(=O)NCCC(=N)N)c2)n(C)c1 | 75 | <50 | 17 | < 5 |  | 27 | 45 | 37 | 57 | 83 | < 5 | 99 |  | Reduction [12]: <50%; inhibition at 10 µM [13]: 60%; Reduction [14]: >90%; Reduction [16]: 85%
Br.Cn1cc(NC(=O)c2cc(NC(=O)c3cc(NC=O)c[nH]3)cn2C)cc1C(=O)NCCC(=N)N | 82 |  | 18 | < 5 |  | 31 | 58 | 45 | 54 | 89 | < 5 | 98 | 75 | Reduction [17]: >90%; inhibition at 10 µM [13]: 30%; Reduction [14]: 60%; inhibition at 100 µM [18]: 50%; Reduction [20]: 90%
Br.CCn1cc(NC=O)cc1C(=O)Nc1cc(C(=O)Nc2cc(C(=O)NCCC(=N)N)n(C)c2)n(C)c1 | 85 |  | 11 | < 5 | 50 | 29 | 60 | 42 | 48 | 83 | < 5 |  | <50 | inhibition at 200 µM [21]: 50%
Br.CCn1cc(NC(=O)c2cc(NC(=O)c3cc(NC=O)cn3C)cn2C)cc1C(=O)NCCC(=N)N | 73 |  | 11 | < 5 | <50 | 26 | 40 | 35 | 52 | 83 | < 5 |  | <50 | inhibition at 200 µM [22]: 10%
Br.CCn1cc(NC(=O)c2cc(NC(=O)c3cc(NC=O)cn3CC)cn2CC)cc1C(=O)NCCC(=N)N | 75 |  | 9 | < 5 | <50 | 29 | 58 | 39 | 47 | 80 | < 5 |  | <50 | 
Br.Cn1cc(NC(=O)c2cc(NC(=O)c3cc(NC(=O)c4cc(NC(=O)c5cc(NC=O)cn5C)cn4C)cn3C)cn2C)cc1C(=O)NCCC(=N)N | 56 |  | 39 | < 5 | <50 | 17 | 20 | 50 | 56 | 91 | < 5 |  | 65 | inhibition at 200 µM [21]: 10%
Br.CN(C)C(=N)CCNC(=O)c1cc(NC(=O)c2cc(NC(=O)c3cc(NC=O)cn3C)cn2C)cn1C | 80 | 50 | 15 | < 5 | <50 | 29 | 56 | 41 | 44 | 81 | < 5 |  |  | inhibition at 200 µM [21]: 0%
Br.Cn1cc(NC(=O)c2cc(NC(=O)c3cc(NC=O)cn3C)c[nH]2)cc1C(=O)NCCC(=N)N | 80 |  | 13 | < 5 |  | 29 | 55 | 41 | 55 | 88 | < 5 | 92 | <50 | inhibition at 10 µM [13]: 25%; Reduction [14]: <50%; Reduction [20]: 90%
Br.Cn1cc(NC(=O)c2cc(NC(=O)c3cc(NC=O)cn3C)cn2C)cc1C(=O)NCCC(=N)N | 82 | >50 |  |  | 55 | 31 | 58 | 40 | 49 | 83 |  | 27 |  | 
Br.CCn1cc(NC(=O)c2cc(NC=O)cn2C)cc1C(=O)Nc1cc(C(=O)NCCC(=N)N)n(C)c1 | 64 |  | 8 | < 5 | <50 | 23 | 31 | 34 | 48 | 83 | < 5 |  | <50 | inhibition at 200 µM [23]: 10%
